Key:
[1] = target: T1, 5-hydroxytryptamine receptor 1A (Rattus norvegicus, UniProt P19327); experiment: Binding affinity towards 5-hydroxytryptamine 1A receptor from rat brain using [3H]-8-OH-DPAT as radioligand
T1 sequence (P19327 whole entry): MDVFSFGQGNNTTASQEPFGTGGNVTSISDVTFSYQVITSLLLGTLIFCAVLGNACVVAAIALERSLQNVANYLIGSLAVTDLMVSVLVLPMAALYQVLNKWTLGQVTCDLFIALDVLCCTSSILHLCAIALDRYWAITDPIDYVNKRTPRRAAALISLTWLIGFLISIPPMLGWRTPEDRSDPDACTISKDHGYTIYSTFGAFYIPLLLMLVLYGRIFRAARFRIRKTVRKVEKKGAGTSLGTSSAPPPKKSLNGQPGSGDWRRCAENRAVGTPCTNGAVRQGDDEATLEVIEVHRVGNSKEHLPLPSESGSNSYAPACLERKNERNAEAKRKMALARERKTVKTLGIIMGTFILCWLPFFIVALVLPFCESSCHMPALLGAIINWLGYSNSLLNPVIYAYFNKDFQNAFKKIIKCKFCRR

[2] = target: T2, Adrenergic receptor alpha-1 (Homo sapiens, UniProt P35348+P25100+P35368); experiment: Binding affinity towards Alpha-1 adrenergic receptor in human cortex membranes; assay type: cell membranes
T2 sequence (P35348 whole entry): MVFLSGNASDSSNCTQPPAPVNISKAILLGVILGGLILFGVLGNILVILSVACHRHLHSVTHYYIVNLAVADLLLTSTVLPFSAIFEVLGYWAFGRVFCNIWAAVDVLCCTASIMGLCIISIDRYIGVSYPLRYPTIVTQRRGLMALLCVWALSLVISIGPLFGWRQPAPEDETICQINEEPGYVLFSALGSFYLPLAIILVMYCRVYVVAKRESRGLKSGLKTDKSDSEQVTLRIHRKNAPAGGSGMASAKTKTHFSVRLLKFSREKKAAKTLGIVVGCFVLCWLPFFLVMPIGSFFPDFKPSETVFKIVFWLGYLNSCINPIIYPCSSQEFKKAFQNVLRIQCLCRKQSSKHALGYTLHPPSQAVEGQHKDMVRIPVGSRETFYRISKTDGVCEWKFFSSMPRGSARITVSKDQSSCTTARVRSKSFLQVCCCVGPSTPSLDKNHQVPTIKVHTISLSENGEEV
T2 sequence (P25100 whole entry): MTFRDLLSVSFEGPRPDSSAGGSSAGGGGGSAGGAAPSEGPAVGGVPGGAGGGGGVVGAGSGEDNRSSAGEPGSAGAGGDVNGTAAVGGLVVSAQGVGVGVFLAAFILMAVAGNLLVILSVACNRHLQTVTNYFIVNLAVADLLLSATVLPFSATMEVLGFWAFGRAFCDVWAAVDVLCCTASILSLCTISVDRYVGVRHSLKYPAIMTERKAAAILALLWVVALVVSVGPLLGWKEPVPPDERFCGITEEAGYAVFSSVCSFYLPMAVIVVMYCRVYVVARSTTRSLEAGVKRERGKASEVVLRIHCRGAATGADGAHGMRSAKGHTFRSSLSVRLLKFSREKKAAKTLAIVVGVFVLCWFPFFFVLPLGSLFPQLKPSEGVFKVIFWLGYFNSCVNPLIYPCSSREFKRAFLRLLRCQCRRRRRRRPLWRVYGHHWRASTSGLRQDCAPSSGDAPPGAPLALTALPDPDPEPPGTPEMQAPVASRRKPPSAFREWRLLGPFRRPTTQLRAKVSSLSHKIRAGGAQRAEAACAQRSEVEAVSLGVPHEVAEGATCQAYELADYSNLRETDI
T2 sequence (P35368 whole entry): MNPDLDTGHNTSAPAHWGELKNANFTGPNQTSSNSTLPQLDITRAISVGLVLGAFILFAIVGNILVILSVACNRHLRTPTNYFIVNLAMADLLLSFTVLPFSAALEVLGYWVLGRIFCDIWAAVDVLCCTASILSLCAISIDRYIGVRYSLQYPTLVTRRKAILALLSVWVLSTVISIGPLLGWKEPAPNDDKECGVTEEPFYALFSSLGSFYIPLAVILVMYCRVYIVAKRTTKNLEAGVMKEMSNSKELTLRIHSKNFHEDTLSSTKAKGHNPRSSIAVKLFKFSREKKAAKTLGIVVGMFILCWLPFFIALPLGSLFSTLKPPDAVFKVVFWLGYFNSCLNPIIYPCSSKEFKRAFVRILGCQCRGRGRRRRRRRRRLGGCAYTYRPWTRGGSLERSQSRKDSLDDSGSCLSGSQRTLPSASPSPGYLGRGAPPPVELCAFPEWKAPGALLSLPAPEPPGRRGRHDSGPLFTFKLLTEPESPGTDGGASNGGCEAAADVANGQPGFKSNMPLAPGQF

[3] = test system: Mus musculus; experiment: Antagonistic activity against apomorphine induced climbing in the mouse after po administration; assay type: functional
How it was run: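 Male CD1 mice (20–25 g), groups of 10, dosed po with compound or vehicle ([…]) at set times before apomorphine 0.88 mg/kg sc. Each mouse placed in an inverted open-ended wire cage; climbing scored 0–2 at 10 and 20 min after apomorphine.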

[4] = target: T3, 5-hydroxytryptamine receptor 1A (Homo sapiens, UniProt P08908); experiment: The compound was tested for binding affinity against 5-hydroxytryptamine 1A receptor receptor
T3 sequence (P08908 whole entry): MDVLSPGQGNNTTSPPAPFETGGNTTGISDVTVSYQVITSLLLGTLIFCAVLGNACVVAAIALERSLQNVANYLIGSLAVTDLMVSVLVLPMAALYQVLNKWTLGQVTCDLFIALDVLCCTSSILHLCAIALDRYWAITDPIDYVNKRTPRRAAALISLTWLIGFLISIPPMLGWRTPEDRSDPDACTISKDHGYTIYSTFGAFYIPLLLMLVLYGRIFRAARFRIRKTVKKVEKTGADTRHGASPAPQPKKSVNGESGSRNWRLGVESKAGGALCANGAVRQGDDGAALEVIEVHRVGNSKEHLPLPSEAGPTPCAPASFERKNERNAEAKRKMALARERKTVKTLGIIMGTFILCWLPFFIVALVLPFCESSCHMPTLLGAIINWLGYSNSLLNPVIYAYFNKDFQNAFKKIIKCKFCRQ

[5] = target: 5-hydroxytryptamine receptor 6 (Rattus norvegicus, UniProt P31388); experiment: The compound was tested for binding affinity against 5-hydroxytryptamine 6 receptor
5-hydroxytryptamine receptor 6, sequence (P31388 whole entry): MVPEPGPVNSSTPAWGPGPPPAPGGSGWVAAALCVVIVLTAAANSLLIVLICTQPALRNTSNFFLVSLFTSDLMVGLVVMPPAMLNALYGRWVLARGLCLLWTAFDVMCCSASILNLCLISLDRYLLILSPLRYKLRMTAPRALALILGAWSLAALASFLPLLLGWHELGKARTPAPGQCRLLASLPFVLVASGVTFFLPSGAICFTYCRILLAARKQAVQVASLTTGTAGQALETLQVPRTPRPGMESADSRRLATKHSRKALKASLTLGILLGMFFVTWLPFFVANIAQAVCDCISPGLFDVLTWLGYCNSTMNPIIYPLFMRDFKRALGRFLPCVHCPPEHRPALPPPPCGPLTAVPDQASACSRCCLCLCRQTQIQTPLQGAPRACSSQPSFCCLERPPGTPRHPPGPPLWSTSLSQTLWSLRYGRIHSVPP

In the case of `COc1ccccc1N1CCC(CNCC2COc3ccc(Cl)cc3O2)CC1` (stereo not given), the Ki [1] is reported as 22 nM, the Ki [2] is reported as 53 nM and the ED50 [3] is reported as 5 mg/kg. For the same molecule, the Ki [4] was 3.6 nM and the Ki [5] was over 500 nM.
